Test results as given in paper PMC3034734 (Chemistry & biology, 2009).
Numbering of substitutions follows the chain as printed. Read-outs that look alike come from different tables or passages of the source.

What was measured:
[1] = target: T1, purified recombinant rat MGL (Rattus norvegicus, UniProt Q8R431); test: Inhibition of purified recombinant MGL; format: biochemical
T1 sequence (Q8R431 1-303): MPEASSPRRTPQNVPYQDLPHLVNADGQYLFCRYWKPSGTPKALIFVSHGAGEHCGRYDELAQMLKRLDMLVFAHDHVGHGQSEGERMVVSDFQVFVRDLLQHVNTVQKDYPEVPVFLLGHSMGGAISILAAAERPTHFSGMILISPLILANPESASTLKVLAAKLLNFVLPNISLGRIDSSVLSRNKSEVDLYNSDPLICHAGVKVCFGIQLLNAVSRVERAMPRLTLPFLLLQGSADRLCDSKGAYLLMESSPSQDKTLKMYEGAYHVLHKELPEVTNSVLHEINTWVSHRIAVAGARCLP

[2] = test system: primary cultures of rat cortical neurons; test: 2-AG and PEA levels in primary cultures of rat cortical neurons; format: cell-based
MGL C201G mutant = target: T2, MGL C201G mutant (Rattus norvegicus, UniProt Q8R431, C201G); test: Inhibition of MGL C201G mutant in HeLa cell extracts; format: biochemical
T2 sequence (Q8R431 1-303 C201G): T1 sequence (Q8R431 1-303) with C201G

non-purified HeLa MGL = target: T3, non-purified HeLa MGL (Rattus norvegicus, UniProt Q8R431); test: Michaelis-Menten kinetic analysis of the MGL reaction; format: biochemical; settings: for Vmax of MGL in presence of inhibitor: vehicle 200±20; for Mechanism of MGL inhibition: from rapid dilution and kinetic experiments
T3 sequence (Q8R431 1-303): T1 sequence (Q8R431 1-303)

rat ABHD12 = target: T4, rat ABHD12 (Rattus norvegicus, UniProt Q6AYT7); test: ABHD12 activity assay; format: biochemical; settings: in vitro
T4 sequence (Q6AYT7 1-398): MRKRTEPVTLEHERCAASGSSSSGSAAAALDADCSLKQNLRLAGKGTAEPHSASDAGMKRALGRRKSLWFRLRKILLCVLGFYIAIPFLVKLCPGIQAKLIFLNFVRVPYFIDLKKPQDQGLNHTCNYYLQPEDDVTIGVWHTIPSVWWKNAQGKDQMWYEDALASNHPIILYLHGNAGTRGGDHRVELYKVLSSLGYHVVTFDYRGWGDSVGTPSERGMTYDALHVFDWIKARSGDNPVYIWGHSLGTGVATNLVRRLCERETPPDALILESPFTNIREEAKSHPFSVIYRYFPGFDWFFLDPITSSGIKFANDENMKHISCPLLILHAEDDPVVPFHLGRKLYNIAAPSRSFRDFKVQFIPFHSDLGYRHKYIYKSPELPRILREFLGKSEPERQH
Method in brief: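 Rat full-length ABHD12 (V5-tagged) transiently expressed in HeLa cells, harvested at 48 h, and homogenised in 50 mM Tris-Cl pH 8.0 with 0.32 M sucrose. Modified MGL assay run at pH 7.5 with 3 μg protein per reaction for 30 min at 37°C. Samples extracted; product (m/z 281) quantified by negative-ion ESI LC/MS in SIM mode against heptadecanoic acid standard.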

rat ABHD6 = target: T5, rat ABHD6 (Rattus norvegicus, UniProt Q5XI64); test: ABHD6 activity assay; format: biochemical
T5 sequence (Q5XI64 1-337): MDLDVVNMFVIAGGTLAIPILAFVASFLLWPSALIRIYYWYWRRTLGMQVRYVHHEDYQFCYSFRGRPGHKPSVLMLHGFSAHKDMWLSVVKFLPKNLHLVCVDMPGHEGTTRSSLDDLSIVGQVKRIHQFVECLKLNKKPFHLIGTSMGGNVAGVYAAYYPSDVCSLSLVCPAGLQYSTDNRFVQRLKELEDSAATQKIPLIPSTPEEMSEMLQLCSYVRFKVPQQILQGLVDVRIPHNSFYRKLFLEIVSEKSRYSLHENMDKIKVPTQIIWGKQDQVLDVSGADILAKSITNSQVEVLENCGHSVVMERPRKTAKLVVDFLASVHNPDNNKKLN

[3] = test system: rat brain diacylglycerol lipase; test: DGL activity in rat brain homogenates; format: biochemical; settings: in vitro, Table S1
rat brain FAAH = target: T6, rat brain FAAH (Rattus norvegicus, UniProt P97612); test: FAAH activity in rat brain homogenates; format: biochemical; settings: in vitro, Table S1
T6 sequence (P97612 1-579): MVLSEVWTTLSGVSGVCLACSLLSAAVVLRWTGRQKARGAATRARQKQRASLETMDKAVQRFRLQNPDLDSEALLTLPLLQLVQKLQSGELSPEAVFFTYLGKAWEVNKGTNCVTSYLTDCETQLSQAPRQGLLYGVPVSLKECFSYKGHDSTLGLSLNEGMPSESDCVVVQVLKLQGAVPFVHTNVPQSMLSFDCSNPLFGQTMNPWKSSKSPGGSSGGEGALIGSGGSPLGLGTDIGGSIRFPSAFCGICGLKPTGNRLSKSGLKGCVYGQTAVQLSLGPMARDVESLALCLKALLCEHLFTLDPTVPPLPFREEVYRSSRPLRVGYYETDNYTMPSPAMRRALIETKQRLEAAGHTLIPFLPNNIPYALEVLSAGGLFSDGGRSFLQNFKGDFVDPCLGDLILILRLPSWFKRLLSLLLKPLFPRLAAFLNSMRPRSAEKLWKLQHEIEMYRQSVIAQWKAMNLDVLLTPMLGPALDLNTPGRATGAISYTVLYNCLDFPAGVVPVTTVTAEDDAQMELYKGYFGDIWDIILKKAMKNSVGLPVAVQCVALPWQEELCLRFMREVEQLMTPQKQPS

purified MGL = purified MGL (Rattus norvegicus, UniProt Q8R431); format: biochemical
MGL C208G mutant = target: T7, MGL C208G mutant (Rattus norvegicus, UniProt Q8R431, C208G); test: Inhibition of MGL C208G mutant in HeLa cell extracts; format: biochemical
T7 sequence (Q8R431 1-303 C208G): T1 sequence (Q8R431 1-303) with C208G

MGL Cys32 mutant = target: T8, MGL Cys32 mutant (Rattus norvegicus, UniProt Q8R431, C32G); test: Inhibition of MGL Cys32 mutant; format: biochemical; settings: data not shown
T8 sequence (Q8R431 1-303 C32G): T1 sequence (Q8R431 1-303) with C32G

[4] = target: T9, non-purified HeLa MGL (wild-type) (Rattus norvegicus, UniProt Q8R431); test: Inhibition of non-purified MGL; format: biochemical
T9 sequence (Q8R431 1-303): T1 sequence (Q8R431 1-303)

[5] = target: T10, rat recombinant N-acylethanolamide acid amidase (Rattus norvegicus, UniProt Q5KTC7); test: NAAA activity assay; format: biochemical; settings: in vitro, Table S1
T10 sequence (Q5KTC7 131-362 limits assumed): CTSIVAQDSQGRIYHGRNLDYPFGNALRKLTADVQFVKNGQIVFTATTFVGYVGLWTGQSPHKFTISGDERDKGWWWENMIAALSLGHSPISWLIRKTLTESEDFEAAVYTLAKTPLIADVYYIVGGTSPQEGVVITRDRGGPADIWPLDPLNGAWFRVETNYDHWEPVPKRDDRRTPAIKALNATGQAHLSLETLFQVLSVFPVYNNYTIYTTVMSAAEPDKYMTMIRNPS
T10 sequence (Q5KTC7 34-130 limits assumed): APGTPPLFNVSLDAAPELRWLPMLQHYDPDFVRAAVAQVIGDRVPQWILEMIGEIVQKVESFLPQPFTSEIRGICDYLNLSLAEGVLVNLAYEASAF
Method in brief: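 Rat NAAA (Flag-tagged) from stably transfected HEK293 cells (G418 0.3 mg/ml), prepared by sonication, differential centrifugation, freeze-thaw and 105,000 × g supernatant. 50 μM heptadecenoylethanolamide incubated with 10 μg protein in 50 mM sodium phosphate pH 5.0, 0.1% Triton X-100, 3 mM DTT, 30 min at 37°C. Stopped with cold methanol containing heptadecanoic acid; product (m/z 267) measured by LC/MS SIM.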

[6] = IC50, inhibition of non-purified MGL, cell lysates of MGL-transfected HeLa cells
[7] = IC50, wild-type MGL in HeLa cell extracts, wt control of the mutational analysis

COC(=O)[C@]1(C)CC[C@]2(C)CC[C@]3(C)C4=CCc5c(cc(O)c(O)c5C)[C@]4(C)CC[C@@]3(C)[C@@H]2C1 [Pristimerol]
IC50 [1]: 4000 ± 500 nM

CC(=O)Oc1cc2c(c(C)c1OC(C)=O)CC=C1[C@@]2(C)CC[C@@]2(C)C3C[C@](C)(C(=O)O)CC[C@]3(C)CC[C@]12C (some centres unmarked) [Dihydrocelastryl Diacetate]
IC50 ([1]; read-out: IC50, inhibition of purified recombinant MGL): 15000 ± 3000 nM

CCCCC/C=C\C/C=C\C/C=C\C/C=C\CCCCN1C(=O)C=CC1=O [N-arachidonylmaleimide, reference compound]
Effect on 2-AG levels [2]: increased
Effect on PEA levels [2]: increased

COC(=O)[C@]1(C)CC[C@]2(C)CC[C@]3(C)C4=CC=C5C(=CC(=O)C(O)=C5C)[C@]4(C)CC[C@@]3(C)[C@@H]2C1 [Pristimerin]
Effect of Cys201 mutation on inhibitory potency (MGL C201G mutant; C201G vs wt, HeLa cell extracts): without affecting the potency
Vmax of MGL in presence of inhibitor (non-purified HeLa MGL; 100 nM inhibitor): 174 ± 7 pmol/min/µg
Vmax of MGL in presence of inhibitor (non-purified HeLa MGL; 300 nM inhibitor): 104 ± 7 pmol/min/µg
Vmax of MGL in presence of inhibitor (non-purified HeLa MGL; 500 nM inhibitor): 51 ± 18 pmol/min/µg
Mechanism of MGL inhibition (non-purified HeLa MGL): rapid, reversible and non-competitive
Effect on ABHD12 activity (rat ABHD12): did not affect the activity
IC50 (rat ABHD6): 98 ± 8 nM
Effect on diacylglycerol lipase activity [3]: no significant effect
Effect on FAAH activity (rat brain FAAH): no significant effect
Effect on PEA levels ([2]; 1 μM, 30 min): not accompanied by any significant changes
Cellular 2-AG concentrations ([2]; 1 μM, 30 min, over vehicle-treated neurons): 1.6±0.1 fold change
Time-course of MGL inhibition (purified MGL): almost immediate blockade of MGL activity
IC50 (MGL C208G mutant): 1180 ± 174 nM
Effect of Cys32 mutation on activity of inhibitor (MGL Cys32 mutant): did not influence the activity
IC50 [4, 6]: 398 ± 68 nM
IC50 [4, 7]: 350 ± 37 nM
Effect on N-acylethanolamide acid amidase activity [5]: no significant effect

Cc1c(O)c(O)cc2c1CC=C1[C@@]2(C)CC[C@@]2(C)[C@@H]3C[C@](C)(C(=O)O)CC[C@]3(C)CC[C@]12C [Dihydrocelastrol]
IC50 [1]: 15000 ± 4000 nM

CC1=C(O)C(=O)C=C2C1=CC=C1[C@@]2(C)CC[C@@]2(C)[C@@H]3C[C@](C)(C(=O)O)CC[C@]3(C)CC[C@]12C [Celastrol]
IC50 [1]: 1600 ± 400 nM

CC(C)=CCC[C@@H](C)[C@@H]1CC[C@]2(C)C3=C(CC[C@@]12C)[C@@]1(C)CC[C@H](O)C(C)(C)[C@@H]1CC3 [euphol]
IC50 (MGL C201G mutant): 2600 ± 200 nM
Mechanism of MGL inhibition (non-purified HeLa MGL): reversible and non-competitive
IC50 (rat ABHD6): 9000 ± 1000 nM
Effect on PEA levels ([2]; 10 μM, 30 min, data not shown): small, non-significant change
Cellular 2-AG levels ([2]; 10 μM, 30 min, over vehicle-treated neurons): 1.2±0.2 fold change
Effect of Cys208 replacement on concentration-response curve (MGL C208G mutant; C208G vs wt, HeLa cell extracts): no effect
Effect of Cys32 mutation on activity of inhibitor (MGL Cys32 mutant): did not influence the activity
IC50 [4, 6]: 882 ± 78 nM
IC50 [4, 7]: 513 ± 9 nM
